Measured values from ChEMBL document CHEMBL4765255, “Design and synthesis of Imidazo[1,2-b]pyridazine IRAK4 inhibitors for the treatment of mutant MYD88 L265P diffuse large B-cell lymphoma” (Eur J Med Chem, 2020).
pIC50: −log10 of the molar value. The source made the active and inactive calls.

Experiments:
[1] = biological target: T1, Interleukin-1 receptor-associated kinase 4 (Homo sapiens, UniProt Q9NWZ3); test: Inhibition of recombinant human His-tagged full length IRAK4 expressed in baculovirus expression system using Ser/Thr07 peptide as substrate incubated for 1 hr by Z'lyte assay
T1 sequence (Q9NWZ3 whole entry): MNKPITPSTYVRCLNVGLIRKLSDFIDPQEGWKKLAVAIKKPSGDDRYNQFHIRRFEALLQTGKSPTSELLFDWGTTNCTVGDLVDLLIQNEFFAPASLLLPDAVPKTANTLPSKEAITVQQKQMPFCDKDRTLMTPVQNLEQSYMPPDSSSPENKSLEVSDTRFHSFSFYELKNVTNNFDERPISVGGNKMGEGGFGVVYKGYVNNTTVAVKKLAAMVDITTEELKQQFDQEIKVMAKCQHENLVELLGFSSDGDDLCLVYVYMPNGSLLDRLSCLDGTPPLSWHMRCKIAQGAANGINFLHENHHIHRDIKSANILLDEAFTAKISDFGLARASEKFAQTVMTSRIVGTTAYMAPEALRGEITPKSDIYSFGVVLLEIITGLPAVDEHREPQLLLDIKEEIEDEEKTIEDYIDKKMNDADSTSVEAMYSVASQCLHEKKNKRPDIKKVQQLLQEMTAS

[2] = system: OCI-Ly10; test: Cytotoxicity against human OCILY10 cells harboring MYD88 L265P mutant assessed as reduction in cell viability incubated for 72 hrs by CCK-8 assay; assay type: functional, cell-based; settings: OCI-Ly10, 72 h
[3] = system: Ramos; test: Cytotoxicity against human Ramos cells harboring MYD88 assessed as reduction in cell viability incubated for 72 hrs by CCK-8 assay; assay type: functional, cell-based
[4] = system: TMD8; test: Cytotoxicity against human TMD8 cells harboring MYD88 L265P mutant assessed as reduction in cell viability incubated for 72 hrs by CCK-8 assay; assay type: functional, cell-based; settings: TMD8, 72 h
[5] = system: HT; test: Cytotoxicity against human HT cells harboring MYD88 assessed as reduction in cell viability incubated for 72 hrs by CCK-8 assay; assay type: functional, cell-based
[6] = biological target: T2, Interleukin-1 receptor-associated kinase 4 (Homo sapiens) (UniProt Q9NWZ3); test: Inhibition of IRAK4 in human TMD8 cells assessed as decrease in IKKbeta phosphorylation at 0.3 to 10 uM incubated for 2 hrs by Western blot analysis; assay type: cell-based; settings: dose 0.3-10 µM
T2 sequence (whole entry): T1 sequence (Q9NWZ3 whole entry)
In short: (§1)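 OCI-LY10 or TMD8 cells, about 2×10^6 per well, treated with compound or DMSO for 2 h. Cells washed twice with PBS, lysed, then Western blotted for p-IRAK4 (Thr-345/Ser-346), p-IKKβ and p-p65. Bands quantified densitometrically; significance thresholds p<0.05, 0.01, 0.001.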

[7] = biological target: T2, Interleukin-1 receptor-associated kinase 4 (Homo sapiens); test: Inhibition of IRAK4 in human OCI-LY10 cells assessed as decrease in NF-kappaB phosphorylation at 0.3 to 10 uM incubated for 2 hrs by Western blot analysis; assay type: cell-based; settings: OCILY10, dose 0.3-10 µM; in short: as §1
[8] = biological target: T2, Interleukin-1 receptor-associated kinase 4 (Homo sapiens); test: Inhibition of IRAK4 in human OCI-LY10 cells assessed as decrease in IKKbeta phosphorylation at 0.3 to 10 uM incubated for 2 hrs by Western blot analysis; assay type: cell-based; settings: OCILY10, dose 0.3-10 µM; in short: as §1
[9] = biological target: T2, Interleukin-1 receptor-associated kinase 4 (Homo sapiens); test: Inhibition of IRAK4 in human TMD8 cells assessed as decrease in NF-kappaB phosphorylation at 0.3 to 10 uM incubated for 2 hrs by Western blot analysis; assay type: cell-based; settings: dose 0.3-10 µM; in short: as §1
[10] = biological target: Receptor-type tyrosine-protein kinase FLT3 (Homo sapiens) (UniProt P36888); test: Inhibition of FLT3 (unknown origin) at 0.1 uM incubated for 1 hr by ELISA relative to control
In short: (§2)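 Part of a 20-kinase panel tested at 0.1 μM compound. Kinase inhibition measured by ELISA following previously described protocols.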

[11] = system: Receptor-type tyrosine-protein kinase FLT3 (Homo sapiens), P36888 [UNDEFINED MUTATION]; test: Inhibition of FLT3-ITD mutant (unknown origin) at 0.1 uM incubated for 1 hr by ELISA relative to control; in short: as §2
[12] = system: TMD8; test: Cytotoxicity against human TMD8 cells harboring MYD88 L265P mutant assessed as combination index at 0.3 uM in presence of ibrutinib incubated for 72 hrs by CCK-8 assay; assay type: functional
In short: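 TMD8 cells (RPMI1640, 10% FBS, penicillin–streptomycin, 0.05 mM 2-mercaptoethanol, 37 °C, 5% CO2), seeded at 10000-12000 cells/well, exposed to ibrutinib plus IRAK4 inhibitor at varied concentrations for 72 h. Viability read by CCK-8; combination index computed with CalcuSyn, CI below 1 taken as synergy.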

[13] = biological target: Mast/stem cell growth factor receptor Kit (Homo sapiens) (UniProt P10721); test: Inhibition of c-Kit (unknown origin) at 0.1 uM incubated for 1 hr by ELISA relative to control; in short: as §2
[14] = biological target: T2, Interleukin-1 receptor-associated kinase 4 (Homo sapiens); test: Inhibition of IRAK4 in human TMD8 cells assessed as decrease in IRAK4 Thr345/Ser346 phosphorylation incubated for 2 hrs by Western blot analysis; assay type: cell-based; settings: dose 0.3-10 µM; in short: as §1
[15] = biological target: T2, Interleukin-1 receptor-associated kinase 4 (Homo sapiens); test: Inhibition of IRAK4 in human OCILY10 cells assessed as decrease in IRAK4 Thr345/Ser346 phosphorylation incubated for 2 hrs by Western blot analysis; assay type: cell-based; settings: dose 0.3-10 µM; in short: as §1

Mast/stem cell growth factor receptor Kit (Homo sapiens), sequence (P10721 whole entry): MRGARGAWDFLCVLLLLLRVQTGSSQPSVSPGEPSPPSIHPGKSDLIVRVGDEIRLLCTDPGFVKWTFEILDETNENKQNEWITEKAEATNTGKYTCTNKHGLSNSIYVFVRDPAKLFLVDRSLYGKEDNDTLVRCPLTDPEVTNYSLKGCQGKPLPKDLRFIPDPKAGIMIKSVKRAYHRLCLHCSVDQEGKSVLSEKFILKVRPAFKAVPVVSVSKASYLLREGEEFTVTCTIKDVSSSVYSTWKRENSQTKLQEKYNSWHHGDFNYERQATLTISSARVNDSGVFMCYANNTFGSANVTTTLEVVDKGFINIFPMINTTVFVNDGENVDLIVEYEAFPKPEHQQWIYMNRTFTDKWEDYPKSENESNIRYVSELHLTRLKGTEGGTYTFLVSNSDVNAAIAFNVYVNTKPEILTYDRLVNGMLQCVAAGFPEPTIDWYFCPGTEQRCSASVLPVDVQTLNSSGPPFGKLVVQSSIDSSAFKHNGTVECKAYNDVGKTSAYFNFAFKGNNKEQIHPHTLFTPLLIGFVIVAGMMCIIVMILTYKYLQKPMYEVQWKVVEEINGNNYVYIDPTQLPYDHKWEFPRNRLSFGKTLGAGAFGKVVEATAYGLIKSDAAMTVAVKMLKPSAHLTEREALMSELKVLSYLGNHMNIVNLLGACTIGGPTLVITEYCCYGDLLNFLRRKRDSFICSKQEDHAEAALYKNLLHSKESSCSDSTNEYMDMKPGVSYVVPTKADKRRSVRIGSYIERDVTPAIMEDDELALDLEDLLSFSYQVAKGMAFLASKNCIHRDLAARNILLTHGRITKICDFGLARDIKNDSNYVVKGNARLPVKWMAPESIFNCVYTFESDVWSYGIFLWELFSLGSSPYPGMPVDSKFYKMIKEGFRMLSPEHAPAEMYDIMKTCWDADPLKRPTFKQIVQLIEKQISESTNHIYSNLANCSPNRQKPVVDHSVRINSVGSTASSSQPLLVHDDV
Receptor-type tyrosine-protein kinase FLT3 (Homo sapiens), P36888 [UNDEFINED MUTATION], sequence (P36888 whole entry, looked up, stated change not applied): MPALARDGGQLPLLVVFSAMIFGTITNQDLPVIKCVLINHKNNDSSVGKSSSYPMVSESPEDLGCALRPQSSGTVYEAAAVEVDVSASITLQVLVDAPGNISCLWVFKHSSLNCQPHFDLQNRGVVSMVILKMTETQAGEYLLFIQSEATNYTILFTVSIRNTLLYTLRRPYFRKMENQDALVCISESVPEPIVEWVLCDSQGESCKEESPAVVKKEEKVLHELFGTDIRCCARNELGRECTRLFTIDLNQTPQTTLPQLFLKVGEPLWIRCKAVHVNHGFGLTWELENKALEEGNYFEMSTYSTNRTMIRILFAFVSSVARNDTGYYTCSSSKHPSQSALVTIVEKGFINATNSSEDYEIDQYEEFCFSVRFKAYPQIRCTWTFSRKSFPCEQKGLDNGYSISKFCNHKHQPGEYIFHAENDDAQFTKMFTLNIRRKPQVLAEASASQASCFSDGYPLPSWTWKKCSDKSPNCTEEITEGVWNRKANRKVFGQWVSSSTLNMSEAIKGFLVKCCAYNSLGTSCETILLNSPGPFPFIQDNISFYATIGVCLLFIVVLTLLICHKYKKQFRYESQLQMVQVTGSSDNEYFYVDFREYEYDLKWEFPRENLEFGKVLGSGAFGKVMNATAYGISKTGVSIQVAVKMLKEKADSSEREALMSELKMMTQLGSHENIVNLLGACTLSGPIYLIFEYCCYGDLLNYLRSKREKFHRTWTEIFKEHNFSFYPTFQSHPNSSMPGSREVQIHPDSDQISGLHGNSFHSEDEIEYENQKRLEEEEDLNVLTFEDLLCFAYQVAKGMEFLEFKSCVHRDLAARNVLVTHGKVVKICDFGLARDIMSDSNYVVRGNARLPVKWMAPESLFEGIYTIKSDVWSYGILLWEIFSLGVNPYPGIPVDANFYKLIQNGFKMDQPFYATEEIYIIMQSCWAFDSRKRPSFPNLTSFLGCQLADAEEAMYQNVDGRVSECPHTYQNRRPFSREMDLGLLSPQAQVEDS
Receptor-type tyrosine-protein kinase FLT3 (Homo sapiens), sequence (P36888 whole entry): as the sequence (P36888 whole entry, looked up, stated change not applied) above

Row | SMILES | pIC50 [1] | pIC50 [2] | pIC50 [3] | pIC50 [4] | pIC50 [5] | further results
1 | Cn1cc(NC(=O)c2cnc3ccc(N[C@@H]4CCCNC4)nn23)c(C(N)=O)n1 | 7.90 |  |  |  |  | 
2 | Cn1cc(NC(=O)c2cnc3ccc(N4CCNCC4)nn23)c(C(F)F)n1 | 7.18 |  |  |  |  | 
3 | Cc1nc2ccc(N[C@@H]3CCCNC3)nn2c1C(=O)Nc1cn(C)nc1C(F)F | < 6.00 |  |  |  |  | 
4 | CC(C)n1cc(NC(=O)c2cnc3ccc(N[C@@H]4CCCNC4)nn23)c(C(F)(F)F)n1 | 7.11 |  |  |  |  | 
5 | Cn1cc(NC(=O)c2cnc3ccc(N[C@H]4CCCNC4)nn23)c(C(F)F)n1 | 7.44 | 4.65 | < 4.30 | 4.65 | < 4.30 | 
6 | CN(c1ccc2ncc(C(=O)Nc3cn(C)nc3C(F)F)n2n1)[C@@H]1CCCNC1 | < 6.00 |  |  |  |  | 
7 | Cn1cc(NC(=O)c2cnc3ccc(N[C@@H]4CCCNC4)nn23)c(C(F)(F)F)n1 | 7.63 | 5.55 | < 4.30 | 5.23 | < 4.30 | 
8 | Cn1cc(NC(=O)c2cnc3ccc(N4CC[C@@H](N)C4)nn23)c(C(F)F)n1 | < 6.00 |  |  |  |  | 
9 | Cn1cc(NC(=O)c2cnc3ccc(N[C@@H]4CCNC4)nn23)c(C(F)F)n1 | 8.11 | 5.44 | 4.35 | 5.08 | < 4.30 | 
10 | Cn1cc(NC(=O)c2cnc3ccc(N[C@@H]4CCCNC4)nn23)c(C(F)F)n1 | 8.89 | 6.15 | 4.94 | 5.92 | 4.40 | inhibition [6]: Active; inhibition [7]: Active; inhibition [8]: Active; inhibition [9]: Active; inhibition [10]: > 50%; inhibition [11]: > 50%; CI [12]: 0.13; inhibition [13]: > 50%; inhibition [14]: Dose-dependent effect; inhibition [15]: Dose-dependent effect
11 | Cn1cc(NC(=O)c2ncn3ccc(N4CCC[C@@H](N)C4)nc23)c(C(F)F)n1 | < 6.00 | < 4.30 | < 4.30 | < 4.30 | < 4.30 | 
12 | Cn1cc(NC(=O)c2cnc3ccc(N[C@@H]4CCCCNC4)nn23)c(C(F)F)n1 | 8.05 | 6.10 | 5.14 | 5.92 | 4.44 | 
13 | Cn1cc(NC(=O)c2cnc3ccc(N4CCC[C@@H](N)C4)nn23)c(C(F)F)n1 | 8.06 | 4.97 | 4.35 | 4.75 | 4.38 | 
14 | CCn1cc(NC(=O)c2cnc3ccc(N[C@@H]4CCCNC4)nn23)c(C(F)(F)F)n1 | 7.49 | 5.44 | < 4.30 | 5.21 | < 4.30 | 
15 | Cc1nn2ccc(N[C@@H]3CCCNC3)nc2c1C(=O)Nc1cn(C)nc1C(F)F | < 6.00 |  |  |  |  | 
16 | Cc1nn(C)cc1NC(=O)c1cnc2ccc(N[C@@H]3CCCNC3)nn12 | < 6.00 |  |  |  |  | 
17 | Cn1cc(NC(=O)c2cnn3ccc(N4CCC[C@@H](N)C4)nc23)c(C(F)F)n1 | 8.03 | 5.26 | 4.72 | 5.14 | 4.53 | 
18 | Cn1cc(NC(=O)c2cnc3ccc(N[C@@H]4CCCNC4)nn23)c(C#N)n1 | 7.39 | 5.24 | 4.54 | 4.83 | < 4.30 | 
19 | O=C(Nc1cn(C2CCOCC2)nc1C(F)(F)F)c1cnc2ccc(N[C@@H]3CCCNC3)nn12 | 7.30 | 4.98 | < 4.30 | 4.95 | < 4.30 | 
20 | O=C(Nc1cn(C2CCNCC2)nc1C(F)(F)F)c1cnc2ccc(N[C@@H]3CCCNC3)nn12 | 7.28 |  |  |  |  | 
21 | Cn1cc(NC(=O)c2cnc3ccc(N4CCC(N)CC4)nn23)c(C(F)F)n1 | 7.10 |  |  |  |  | 
22 | Cn1cc(NC(=O)c2cnc3ccc(NCCN)nn23)c(C(F)F)n1 | 7.76 | 5.06 | < 4.30 | 4.75 | < 4.30 | 
